Results published in ChEMBL document CHEMBL4715919 (Bioorg Med Chem, 2021).

Columns and labels:
[1] = target: T1, Sodium/glucose cotransporter 2 (Homo sapiens, UniProt P31639); assay: Inhibition of human SGLT2 expressed in COS7 cells assessed as reduction in [14C]-AMG uptake; assay type: cell-based
T1 sequence (P31639 whole entry): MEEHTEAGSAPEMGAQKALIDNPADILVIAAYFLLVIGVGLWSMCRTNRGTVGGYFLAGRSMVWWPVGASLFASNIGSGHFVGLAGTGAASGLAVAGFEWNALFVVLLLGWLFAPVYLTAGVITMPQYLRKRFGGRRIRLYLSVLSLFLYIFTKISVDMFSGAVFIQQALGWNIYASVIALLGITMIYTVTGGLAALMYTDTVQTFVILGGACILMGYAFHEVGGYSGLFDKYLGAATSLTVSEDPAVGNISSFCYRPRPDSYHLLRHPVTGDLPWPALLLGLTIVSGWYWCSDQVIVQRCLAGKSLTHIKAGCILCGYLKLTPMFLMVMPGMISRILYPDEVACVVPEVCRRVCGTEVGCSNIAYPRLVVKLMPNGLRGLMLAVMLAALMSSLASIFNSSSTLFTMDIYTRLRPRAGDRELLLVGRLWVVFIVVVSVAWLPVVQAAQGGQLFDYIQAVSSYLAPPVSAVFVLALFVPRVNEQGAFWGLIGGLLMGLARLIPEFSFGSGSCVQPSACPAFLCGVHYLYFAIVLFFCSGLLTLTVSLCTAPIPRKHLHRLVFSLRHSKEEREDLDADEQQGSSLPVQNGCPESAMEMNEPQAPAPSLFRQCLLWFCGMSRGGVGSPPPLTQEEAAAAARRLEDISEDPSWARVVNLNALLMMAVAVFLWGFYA
In short: (§1)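 Human SGLT2 expression plasmid transfected into COS-7 cells. Uptake of [¹⁴C]-α-methyl-D-glucopyranoside (AMG) measured with 0.3 mM AMG in uptake buffer. […] Mean ± SEM of at least three independent experiments.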

[2] = Intrinsic clearance in rat intestinal S9 fraction at 10 uM up to 60 min in presence of NADPH by LC-MS/MS analysis
[3] = Apparent permeability of compound in human Caco-2 cells by LC-MS/MS analysis; assay type: ADME, cell-based
In short: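 Caco-2 cells seeded at 1.0 × 10⁵ cells/well on polycarbonate inserts (0.3 cm², 1 μm pores). After 60 min at 37 °C in 5% CO₂, buffer sampled from the opposite side. Compound measured by LC-MS/MS. Papp in 10^-6 cm/s.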

[4] = Oral bioavailability in rat assessed as ratio of AUC at 3 mg/kg up to 360 mins by LC-MS/MS analysis; assay type: ADME, organism-based; conditions: in vivo
In short: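 Rat oral dosing at 3 mg/kg in 0.5% methyl cellulose, with iv dosing at 1 mg/kg in 20% DMA/80% saline. Jugular blood sampled from 5 to 360 min, plasma quantified by LC-MS/MS. F is the ratio of oral AUC to iv AUC. For the ester prodrug, AUC of the parent glucoside after prodrug dosing is compared with iv parent.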

[5] = Intrinsic clearance in human liver microsomes at 30 uM up to 60 mins by LC-MS/MS analysis; assay type: ADME, Microsome; conditions: read-out: CLH
In short: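 Compound at 30 μM incubated at 37 °C with human liver microsomes (1 mg/mL protein) in 100 mmol/L phosphate pH 7.4 with 10 mM MgCl₂ and 1 mg/mL NADPH. Sampled at 0, 15, 30 and 60 min, quenched with ice-cold acetonitrile, centrifuged. Parent measured by LC-MS/MS. t1/2 and CLint derived from remaining compound.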

[6] = AUC(0 to t) in rat at 3 mg/kg, po up to 360 mins by LC-MS/MS analysis; assay type: ADME, organism-based; design: route oral, dose 3 mg/kg, time <=360; conditions: in vivo
In short: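 Rats dosed once orally at 3 mg/kg (5 mL/kg) as a suspension in 0.5 w/v% methyl cellulose 400. Jugular vein blood drawn at 5, 10, 15, 30, 60, 120, 240 and 360 min. Plasma levels measured by LC-MS/MS. AUC taken to the last observation point. Mean ± SD.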

[7] = target: T1, Sodium/glucose cotransporter 2; assay: Inhibition of human SGLT2 expressed in COS7 cells; assay type: cell-based; in short: as §1

SMILES	IC50 [1]	other results
CCc1[nH]nc(O[C@@H]2O[C@H](CO)[C@@H](O)[C@H](O)[C@H]2O)c1Cc1ccc(SC)cc1	0.0512 µM	microsomal CLint at 10 µM [2]: 4.8 µL/min/mg
Cc1cccc(Cc2c(O[C@@H]3O[C@H](CO)[C@@H](O)[C@H](O)[C@H]3O)n[nH]c2C)c1	0.757 µM	–
Cc1[nH]nc(O[C@@H]2O[C@H](CO)[C@@H](O)[C@H](O)[C@H]2O)c1Cc1ccccc1	0.181 µM	–
CSc1ccc(Cc2c(O[C@@H]3O[C@H](CO)[C@@H](O)[C@H](O)[C@H]3O)n[nH]c2C(F)(F)F)cc1	0.0163 µM	microsomal CLint at 10 µM [2]: 73.2 µL/min/mg
Cc1ccccc1Cc1c(O[C@@H]2O[C@H](CO)[C@@H](O)[C@H](O)[C@H]2O)n[nH]c1C	0.914 µM	–
CCOC(=O)OC[C@H]1O[C@@H](Oc2nn(C(C)C)c(C)c2Cc2ccc(OC(C)C)cc2)[C@H](O)[C@@H](O)[C@@H]1O [REMOGLIFLOZIN ETABONATE]	2.53 µM	Papp [3]: 4.29 ×10⁻⁶ cm/s; bioavailability [4]: 5.79%; microsomal CLint at 10 µM [2]: 3.4 µL/min/mg
CCOc1ccc(Cc2c(O[C@@H]3O[C@H](CO)[C@@H](O)[C@H](O)[C@H]3O)n[nH]c2C)cc1	0.0108 µM	–
Cc1c(Cc2ccc(OC(C)C)cc2)c(O[C@@H]2O[C@H](CO)[C@@H](O)[C@H](O)[C@H]2O)nn1C(C)C [REMOGLIFLOZIN]	0.0184 µM	microsomal CLint at 30 µM [5]: 0.85 µL/min/mg; Papp [3]: 3.16 ×10⁻⁶ cm/s; AUC(0-t) at 6 h [6]: 27.9 ng·h/mL; bioavailability [4]: 3.23%; microsomal CLint at 10 µM [2]: 3.9 µL/min/mg
CSc1ccc(Cc2c(C(F)(F)F)n[nH]c2O)cc1	–	IC50 [7]: > 1000 µM
Cc1[nH]nc(O[C@@H]2O[C@H](CO)[C@@H](O)[C@H](O)[C@H]2O)c1Cc1ccc(C(C)C)cc1	0.0162 µM	–
Cc1nn(C)c(O[C@@H]2O[C@H](CO)[C@@H](O)[C@H](O)[C@H]2O)c1Cc1ccc(OC(C)C)cc1	> 1 µM	–
Cc1[nH]nc(O[C@@H]2O[C@H](CO)[C@@H](O)[C@H](O)[C@H]2O)c1CCCc1ccccc1	3.95 µM	–
CCCc1ccc(Cc2c(O[C@@H]3O[C@H](CO)[C@@H](O)[C@H](O)[C@H]3O)n[nH]c2C)cc1	0.0088 µM	–
COc1ccc(Cc2c(O[C@@H]3O[C@H](CO)[C@@H](O)[C@H](O)[C@H]3O)n[nH]c2C)cc1	0.0123 µM	–
Cc1[nH]nc(O[C@@H]2O[C@H](CO)[C@@H](O)[C@H](O)[C@H]2O)c1Cc1ccc(OC(C)C)cc1	0.01 µM	microsomal CLint at 30 µM [5]: 1.44 µL/min/mg; Papp [3]: 1.02 ×10⁻⁶ cm/s; AUC(0-t) at 6 h [6]: 6.42 ng·h/mL; bioavailability [4]: 0.43%; microsomal CLint at 10 µM [2]: 4.1 µL/min/mg
Cc1[nH]nc(O[C@@H]2O[C@H](CO)[C@@H](O)[C@H](O)[C@H]2O)c1CCc1ccccc1	5.29 µM	–
Cc1c(Cc2ccc(OC(C)C)cc2)c(O[C@@H]2O[C@H](CO)[C@@H](O)[C@H](O)[C@H]2O)nn1C	0.11 µM	microsomal CLint at 30 µM [5]: 3.73 µL/min/mg
Cc1ccc(Cc2c(O[C@@H]3O[C@H](CO)[C@@H](O)[C@H](O)[C@H]3O)n[nH]c2C)cc1	0.0122 µM	–
CCc1ccc(Cc2c(O[C@@H]3O[C@H](CO)[C@@H](O)[C@H](O)[C@H]3O)n[nH]c2C)cc1	0.0039 µM	–
CCCOc1ccc(Cc2c(O[C@@H]3O[C@H](CO)[C@@H](O)[C@H](O)[C@H]3O)n[nH]c2C)cc1	0.0154 µM	–
CCCn1nc(O[C@@H]2O[C@H](CO)[C@@H](O)[C@H](O)[C@H]2O)c(Cc2ccc(OC(C)C)cc2)c1C	0.0661 µM	microsomal CLint at 30 µM [5]: 6.75 µL/min/mg
CSc1ccc(Cc2c(O[C@@H]3O[C@H](CO)[C@@H](O)[C@H](O)[C@H]3O)n[nH]c2C(C)C)cc1	0.154 µM	microsomal CLint at 10 µM [2]: 4.6 µL/min/mg
OC[C@H]1O[C@@H](Oc2n[nH]c3cccc(CCc4ccccc4)c23)[C@H](O)[C@@H](O)[C@@H]1O	0.086 µM	–
CSc1ccc(Cc2c(O[C@@H]3O[C@H](CO)[C@@H](O)[C@H](O)[C@H]3O)n[nH]c2C)cc1	0.0049 µM	microsomal CLint at 10 µM [2]: 3.2 µL/min/mg
CCn1nc(O[C@@H]2O[C@H](CO)[C@@H](O)[C@H](O)[C@H]2O)c(Cc2ccc(OC(C)C)cc2)c1C	0.0434 µM	microsomal CLint at 30 µM [5]: 4.15 µL/min/mg
